Measurements from ChEMBL document CHEMBL1123202, “Imidazo[4,5-c]pyridines (3-deazapurines) and their nucleosides as immunosuppressive and antiinflammatory agents” (1986).
Active and inactive are the calls of the source. No cut-off for these calls is given here.

What was measured:
[1] = tested on: EL4; test: Inhibition of lymphocyte-mediated cytolysis at a concentration of 100 uM in [51Cr]- labelled EL4 leukemia cells; assay type: functional; settings: Mus musculus
[2] = species: Mus musculus; test: Compound was tested for inhibition of mouse connective tissue cell (L) growth at a concentration of 100 uM; assay type: functional; settings: for inhibition at 100 µM: Mus musculus
Method in brief: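 D-98 (human sternal marrow) and L (mouse connective tissue) cells were cultured with compound at 100 µM, and growth inhibition was reported as %. Procedure per earlier publication.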

[3] = species: Rattus norvegicus; test: Dose required to produce an acute inflammatory response of the algal poly saccharide carrageenan into the pleural cavity of rat.; assay type: functional
[4] = tested on: D98 (Homo sapiens); test: Compound was tested for inhibition of human sternal marrow cell (D98) growth at a concentration of 100 uM
[5] = tested on: Rattus norvegicus; test: Dose required to produce an acute inflammatory response of the algal poly saccharide carrageenan into the pleural cavity of rat; IA is Inactive at 9 mg/kg; assay type: functional, organism-based; set-up: dose 9 mg/kg
[6] = tested on: Rattus norvegicus; test: Dose required to produce an acute inflammatory response of the algal poly saccharide carrageenan into the pleural cavity of rat; IA is Inactive at 6 mg/kg; assay type: functional, organism-based; set-up: dose 6 mg/kg
[7] = tested on: EL4; test: Compound was tested for inhibition of lymphocyte-mediated cytolysis at a concentration of 26 uM in [51Cr]- labeled EL4 leukemia cells; assay type: functional; settings: Mus musculus
[8] = tested on: EL4; test: Compound was tested for inhibition of lymphocyte-mediated cytolysis at a concentration of 50 uM in [51Cr]- labeled EL4 leukemia cells; assay type: functional; settings: Mus musculus

Structure (SMILES): Nc1nccc2c1ncn2[C@@H]1O[C@H](CO)[C@@H](O)[C@H]1O
- inhibition at 100 µM [1]: 80%
- inhibition at 100 µM [2]: 49%
- ED50 [3]: 3 mg/kg
- inhibition [4]: 56%

Structure (SMILES): OC[C@H]1OC(n2cnc3c(SCc4ccccc4)nccc32)[C@H](O)[C@@H]1O (some centres not stated)
- inhibition at 100 µM [1]: 30%
- inhibition at 100 µM [2]: 43%
- ED50 [3]: 9 mg/kg
- inhibition [4]: 30%

Structure (SMILES): OC[C@H]1O[C@@H](n2cnc3cnccc32)[C@H](O)[C@@H]1O (stereo in doubt; 16) [listing 1 of 2 here]
- inhibition at 100 µM [1]: < 5%
- Inhibition [2]: 8%

Structure (SMILES): [N-]=[N+]=Nc1nccc2ncn([C@H]3C[C@H](O)[C@@H](CO)O3)c12
- inhibition at 100 µM [1]: < 5%
- inhibition at 100 µM [2]: 2%
- ED50 [3]: > 9 mg/kg
- inhibition [4]: 14%

Structure (SMILES): Nc1nccc2c1ncn2[C@H]1C[C@H](O)[C@@H](CO)O1
- inhibition at 100 µM [1]: 89%
- inhibition at 100 µM [2]: 0%
- ED50 [3]: 10 mg/kg
- inhibition [4]: 18%

Structure (SMILES): [O-][n+]1ccc2c(c1)ncn2C1O[C@H](CO)[C@@H](O)[C@H]1O (some centres not stated)
- inhibition at 100 µM [1]: < 5%
- inhibition at 100 µM [2]: 3%
- ED50 [5]: inactive
- inhibition [4]: 5%

Structure (SMILES): OC[C@H]1OC(n2cnc3c(S)nccc32)[C@H](O)[C@@H]1O (some centres not stated)
- inhibition at 100 µM [1]: < 5%
- inhibition at 100 µM [2]: 3%
- ED50 [3]: 9 mg/kg
- inhibition [4]: 6%

Structure (SMILES): CSc1nccc2c1ncn2[C@H]1C[C@H](O)[C@@H](CO)O1
- inhibition at 100 µM [1]: < 5%
- inhibition at 100 µM [2]: 30%
- ED50 [3]: > 9 mg/kg
- inhibition [4]: 36%

Structure (SMILES): c1ccc(CNc2[nH]ccc3ncnc2-3)cc1
- inhibition at 100 µM [1]: 57%
- inhibition at 100 µM [2]: 68%
- ED50 [3]: 9 mg/kg
- inhibition [4]: 75%

Structure (SMILES): CSc1[nH]ccc2ncnc1-2
- inhibition at 100 µM [1]: < 5%
- inhibition at 100 µM [2]: 11%
- ED50 [3]: 9 mg/kg
- inhibition [4]: 4%

Structure (SMILES): OC[C@H]1O[C@@H](n2cnc3c(Cl)nccc32)C[C@@H]1O
- inhibition at 100 µM [1]: < 5%
- inhibition at 100 µM [2]: 25%
- ED50 [5]: inactive
- inhibition [4]: 5%

Structure (SMILES): CN(C)c1nccc2c1ncn2C1O[C@H](CO)[C@@H](O)[C@H]1O (some centres not stated)
- inhibition at 100 µM [1]: 10%
- inhibition at 100 µM [2]: 14%
- ED50 [3]: > 9 mg/kg
- inhibition [4]: 0%

Structure (SMILES): OC[C@H]1O[C@@H](n2cnc3cnccc32)[C@H](O)[C@@H]1O (stereo in doubt; 16) [listing 2 of 2 here]
- ED50 [5]: inactive
- inhibition [4]: 13%

Structure (SMILES): OC[C@H]1O[C@@H](n2cnc3cnccc32)[C@H](O)[C@@H]1O (stereo in doubt; 17) [listing 1 of 2 here]
- ED50 [5]: inactive
- inhibition [4]: 1%

Structure (SMILES): OC[C@H]1OC(n2cnc3c(Cl)nccc32)[C@H](O)[C@@H]1O (some centres not stated)
- inhibition at 100 µM [1]: < 5%
- inhibition at 100 µM [2]: 27%
- ED50 [5]: inactive
- inhibition [4]: 76%

Structure (SMILES): CNc1[nH]ccc2ncnc1-2
- inhibition at 100 µM [1]: < 5%
- inhibition at 100 µM [2]: 6%
- ED50 [6]: inactive
- inhibition [4]: 18%

Structure (SMILES): c1cc2[nH]cnc2cn1
- inhibition at 100 µM [1]: < 5%
- inhibition at 100 µM [2]: 12%
- ED50 [3]: > 9 mg/kg
- inhibition [4]: 0%

Structure (SMILES): CNc1nccc2c1ncn2C1O[C@H](CO)[C@@H](O)[C@H]1O (some centres not stated)
- inhibition at 100 µM [1]: 11%
- inhibition at 100 µM [2]: 21%
- ED50 [6]: inactive
- inhibition [4]: 8%

Structure (SMILES): [N-]=[N+]=Nc1[nH]ccc2ncnc1-2
- inhibition at 100 µM [1]: < 5%
- inhibition at 100 µM [2]: 20%
- ED50 [5]: inactive
- inhibition [4]: 20%

Structure (SMILES): OC[C@H]1OC(n2cnc3c(Nc4ccccc4)nccc32)[C@H](O)[C@@H]1O (some centres not stated)
- inhibition at 100 µM [1]: 10%
- inhibition at 100 µM [2]: 18%
- ED50 [3]: > 9 mg/kg
- inhibition [4]: 4%

Structure (SMILES): c1ccc(Nc2[nH]ccc3ncnc2-3)cc1
- inhibition at 100 µM [1]: 26%
- inhibition at 100 µM [2]: 34%
- ED50 [5]: inactive
- inhibition [4]: 12%

Structure (SMILES): CCCCCCNc1nccc2c1ncn2C1O[C@H](CO)[C@@H](O)[C@H]1O (some centres not stated)
- inhibition at 100 µM [1]: 14%
- inhibition at 100 µM [2]: 41%
- ED50 [6]: inactive
- inhibition [4]: 8%

Structure (SMILES): OC[C@H]1O[C@@H](n2cnc3cnccc32)[C@H](O)[C@@H]1O (stereo in doubt; 17) [listing 2 of 2 here]
- Inhibition [2]: 3%

Structure (SMILES): Sc1[nH]ccc2ncnc1-2
- inhibition at 100 µM [1]: < 5%
- inhibition at 100 µM [2]: 38%
- ED50 [3]: 8 mg/kg
- inhibition [4]: 26%

Structure (SMILES): OC[C@H]1O[C@@H](n2cnc3c(S)nccc32)C[C@@H]1O
- inhibition at 100 µM [1]: < 5%
- inhibition at 100 µM [2]: 8%
- ED50 [5]: inactive
- inhibition [4]: 10%

Structure (SMILES): CN(C)c1nccc2c1ncn2[C@H]1C[C@H](O)[C@@H](CO)O1
- inhibition at 100 µM [1]: < 5%
- inhibition at 100 µM [2]: 6%
- ED50 [3]: > 9 mg/kg
- inhibition [4]: 0%

Structure (SMILES): CN(C)c1[nH]ccc2ncnc1-2
- inhibition at 100 µM [1]: 25%
- inhibition at 100 µM [2]: 21%
- ED50 [3]: 9 mg/kg
- inhibition [4]: 8%

Structure (SMILES): CCCCCCNc1[nH]ccc2ncnc1-2
- inhibition at 100 µM [1]: 100%
- inhibition at 26 µM [7]: 0%
- inhibition at 50 µM [8]: 45%
- inhibition at 100 µM [2]: 82%
- ED50 [3]: > 9 mg/kg
- inhibition [4]: 53%

Structure (SMILES): OCCNc1[nH]ccc2ncnc1-2
- inhibition at 100 µM [1]: < 5%
- inhibition at 100 µM [2]: 16%
- ED50 [3]: > 9 mg/kg
- inhibition [4]: 3%

Structure (SMILES): [N-]=[N+]=Nc1nccc2c1ncn2C1O[C@H](CO)[C@@H](O)[C@H]1O (some centres not stated)
- inhibition at 100 µM [1]: < 5%
- inhibition at 100 µM [2]: 8%
- ED50 [3]: > 9 mg/kg
- inhibition [4]: 4%

Structure (SMILES): OCCNc1nccc2c1ncn2C1O[C@H](CO)[C@@H](O)[C@H]1O (some centres not stated)
- inhibition at 100 µM [1]: 6%
- inhibition at 100 µM [2]: 3%
- ED50 [6]: inactive
- inhibition [4]: 0%

Structure (SMILES): C[C@H]1OC(n2cnc3c(N)nccc32)[C@H](O)[C@@H]1O (some centres not stated)
- inhibition at 100 µM [1]: 32%
- inhibition at 100 µM [2]: 4%
- ED50 [5]: inactive
- inhibition [4]: 18%

Structure (SMILES): Clc1[nH]ccc2ncnc1-2
- inhibition at 100 µM [1]: < 5%
- inhibition at 100 µM [2]: 29%
- ED50 [3]: > 9 mg/kg
- inhibition [4]: 6%

Structure (SMILES): Nc1[nH]ccc2ncnc1-2
- inhibition at 100 µM [1]: < 5%
- inhibition at 100 µM [2]: 24%
- ED50 [3]: 8 mg/kg
- inhibition [4]: 60%

Structure (SMILES): OC[C@H]1OC(n2cnc3c(NCc4ccccc4)nccc32)[C@H](O)[C@@H]1O (some centres not stated)
- inhibition at 100 µM [1]: 5%
- inhibition at 100 µM [2]: 38%
- ED50 [3]: > 9 mg/kg
- inhibition [4]: 32%

Structure (SMILES): c1ccc(CSc2[nH]ccc3ncnc2-3)cc1
- inhibition at 100 µM [1]: 20%
- inhibition at 100 µM [2]: 54%
- ED50 [3]: > 9 mg/kg
- inhibition [4]: 26%

Structure (SMILES): OC[C@H]1O[C@@H](n2cnc3c(SCc4ccccc4)nccc32)C[C@@H]1O
- inhibition at 100 µM [1]: 11%
- inhibition at 100 µM [2]: 19%
- ED50 [5]: inactive
- inhibition [4]: 18%

Structure (SMILES): [O-][n+]1ccc2c(c1)ncn2[C@H]1C[C@H](O)[C@@H](CO)O1
- inhibition at 100 µM [1]: < 5%
- inhibition at 100 µM [2]: 13%
- ED50 [5]: inactive
- inhibition [4]: 0%

Structure (SMILES): [O-][n+]1ccc2[nH]cnc2c1
- inhibition at 100 µM [1]: 5%
- inhibition at 100 µM [2]: 1%
- ED50 [3]: > 9 mg/kg
- inhibition [4]: 3%

Structure (SMILES): CC1OC(n2cnc3c(N)nccc32)CC1O (configuration not stated)
- inhibition at 100 µM [1]: 25%
- inhibition at 100 µM [2]: 12%
- ED50 [5]: inactive
- inhibition [4]: 3%

Structure (SMILES): CSc1nccc2c1ncn2C1O[C@H](CO)[C@@H](O)[C@H]1O (some centres not stated)
- inhibition at 100 µM [1]: < 5%
- inhibition at 100 µM [2]: 40%
- ED50 [5]: inactive
- inhibition [4]: 24%

Structure (SMILES): CCNc1[nH]ccc2ncnc1-2
- inhibition at 100 µM [1]: < 5%
- inhibition at 100 µM [2]: 11%
- ED50 [6]: inactive
- inhibition [4]: 3%

Structure (SMILES): CCNc1nccc2c1ncn2C1O[C@H](CO)[C@@H](O)[C@H]1O (some centres not stated)
- inhibition at 100 µM [1]: 8%
- inhibition at 100 µM [2]: 20%
- ED50 [6]: inactive
- inhibition [4]: 4%

Structure (SMILES): OC[C@H]1O[C@@H](n2cnc3c(NCc4ccccc4)nccc32)C[C@@H]1O
- inhibition at 100 µM [1]: 8%
- inhibition at 100 µM [2]: 37%
- ED50 [3]: > 9 mg/kg
- inhibition [4]: 18%

Structure (SMILES): [N-]=[N+]=Nc1nccc2c1ncn2[C@H]1C[C@H](O)[C@@H](CO)O1
- inhibition at 100 µM [1]: 13%
- inhibition at 100 µM [2]: 12%
- ED50 [5]: inactive
- inhibition [4]: 4%

Structure (SMILES): OC[C@H]1O[C@@H](n2cnc3cnccc32)C[C@@H]1O
- inhibition at 100 µM [1]: < 5%
- inhibition at 100 µM [2]: 0%
- ED50 [3]: > 9 mg/kg
- inhibition [4]: 6%
